{"data": "Measured values collected from several papers", "target": "Dual specificity tyrosine-phosphorylation-regulated kinase 1A (DYRK1A, Homo sapiens, UniProt Q13627)", "note": "Protocols differ between the studies behind these lines."}
{"SMILES": "COc1ncccc1-c1cnn2ccc(N3CCN(C(=O)OC(C)C)CC3)nc12", "test": "binding, competition with immobilised ligand", "conditions": "1 µM", "measurement": "remaining binding", "value": "95%"}
{"SMILES": "Cn1cc(-c2cccc(N3CCc4c(sc5c4CC(C)(C)C5)C3=O)c2CO)cc(Nc2ccncn2)c1=O", "test": "enzyme activity, inhibitor", "conditions": "1 µM", "measurement": "inhibition", "value": "5%"}
{"SMILES": "COc1cc(Nc2ncc(F)c(Nc3ccc4c(n3)NC(=O)C(C)(C)O4)n2)cc(OC)c1OC", "test": "binding, competition with immobilised ligand", "conditions": "10 µM", "measurement": "inhibition", "value": "91%"}
{"SMILES": "Cn1cc(-c2cc(F)cc(N3CCn4c(cc5c4CCCC5)C3=O)c2CO)cc(Nc2ccc(N3CCN(C4COC4)CC3)cn2)c1=O", "test": "enzyme activity, inhibitor", "conditions": "0.1 µM", "measurement": "inhibition", "value": "4%"}
{"SMILES": "Nc1ncc(-c2nc(N3CCOCC3)nc(N3CCOCC3)n2)c(C(F)F)n1", "test": "cell-free assay, competition with immobilised ligand", "conditions": "10 µM", "measurement": "remaining binding", "value": "48%"}
{"SMILES": "Cc1nn(C)cc1-c1nc2c(N3CCN(Cc4ccc(Cl)cc4)CC3)c(Cl)cnc2[nH]1", "test": "binding, competition with immobilised ligand", "conditions": "1 µM", "measurement": "remaining binding", "value": "82%"}
{"SMILES": "O=c1[nH]c2ccccc2n1C1CCN(Cc2ccc(-c3[nH]c4cc5ncnc5cc4nc3-c3ccccc3)cc2)CC1", "test": "cell-free assay", "conditions": "0.5 µM", "measurement": "remaining signal", "value": "101%"}
{"SMILES": "N#CC1(c2ccccn2)CCN(Cc2cc(C(=O)O)c(=O)n3ccccc23)CC1", "test": "cell-free assay, competition with immobilised ligand", "conditions": "1 µM", "measurement": "remaining binding", "value": "97%"}
{"SMILES": "CC(C)(C)c1cc(C=C(C#N)C#N)cc(Br)c1O", "test": "enzyme activity, inhibitor", "conditions": "0.5 µM", "measurement": "remaining activity", "value": "95.4%"}
{"SMILES": "Cn1cncc1[C@](O)(COc1ccc(C#N)cc1-c1ccc(OC(F)(F)F)cc1)c1ccc(C#N)cc1", "test": "cell-free assay, competition with immobilised ligand", "conditions": "1 µM", "measurement": "remaining binding", "value": "81%"}
